In ChEMBL document CHEMBL4665858, “New BODIPYs for photodynamic therapy (PDT): Synthesis and activity on human cancer cell lines” (Bioorg Med Chem, 2020):
Active and inactive are the calls of the source. The rule behind the calls is not given here.

Columns and labels:
[1] = system: HCT-116; experiment: Antiproliferative activity against human HCT116 cells assessed as reduction in cell viability preincubated for 24 hrs followed by irradiated with green LED for 2 hrs then incubated in dark for 24 hrs in drug free medium by MTT assay; type: functional, cell-based; conditions: HCT-116, light or radiation study
Summary of the method: (§1)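 HCT116 and SKOV3 grown in DMEM, MCF7 in RPMI1640, all with 10% FBS. Cells attached 24 h, then exposed 24 h to BODIPY (0.1–200 nM) at 37 °C. Medium replaced by PBS and cells irradiated 2 h with green LED, then held 24 h in the dark in drug-free medium. MTT (2 mg/mL) added for 3 h; DMSO-dissolved formazan read by absorbance. IC50 from dose-response curves; 3–5 independent experiments.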

[2] = system: SK-OV-3; experiment: Antiproliferative activity against human SK-OV-3 cells assessed as reduction in cell viability preincubated for 24 hrs followed by irradiated with green LED for 2 hrs then incubated in dark for 24 hrs in drug free medium by MTT assay; type: functional, cell-based; conditions: SK-OV-3, light or radiation study; summary of the method: as §1
[3] = Drug uptake in human SK-OV-3 cells assessed as intracellular accumulation at 10 uM incubated for 24 hrs spectrophotometric analysis; type: ADME, cell-based; conditions: sk-ov-3, 24 h
Summary of the method: (§2)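 Cells (3 × 10^6 per 75 cm² flask) grown 48 h, then exposed 24 h to BODIPY at 10 µM. Cells trypsinized and lysed in 0.1 M NaOH/1% SDS (5 × 10^6 cells/mL). Absorbance read at λmax; intracellular amount taken from a calibration curve prepared in SDS-lysed cells. 3–5 independent experiments.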

[4] = system: SK-OV-3; experiment: Induction of cell cycle arrest in human SK-OV-3 cells assessed as accumulation at G1 phase at antiproliferative IC50 preincubated for 24 hrs followed by irradiated with green LED for 2 hrs then incubated in dark for 24 hrs in drug free medium by PI staining based flow cytometric analysis; type: functional
Summary of the method: (§3)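 DNA content measured by PI flow cytometry (575 nm) in linear mode to give cell-cycle phase distribution. Untreated controls; 3 independent experiments.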

[5] = system: SK-OV-3; experiment: Induction of ROS generation in human SK-OV-3 cells at antiproliferative IC50 preincubated for 24 hrs followed by irradiated with green LED for 2 hrs measured at the end of irradiation in drug free medium by DCFH-DA dye based flow cytometry relative to control
[6] = system: HCT-116; experiment: Induction of ROS generation in human HCT116 cells at antiproliferative IC50 preincubated for 24 hrs followed by irradiated with green LED for 2 hrs then incubated in dark for 24 hrs in drug free medium by DCFH-DA dye based flow cytometry relative to control; type: functional, cell-based
[7] = system: MCF7; experiment: Induction of cell cycle arrest in human MCF7 cells assessed as cell cycle distribution at antiproliferative IC50 preincubated for 24 hrs followed by irradiated with green LED for 2 hrs then incubated in dark for 24 hrs in drug free medium by PI staining based flow cytometric analysis; type: functional; summary of the method: as §3
[8] = system: SK-OV-3; experiment: Induction of apoptosis in human SK-OV-3 cells assessed as increase in apoptotic incubated for 24 hrs by PI staining based flow cytometric analysis; type: functional, cell-based
[9] = system: MCF7; experiment: Induction of apoptosis in human MCF7 cells assessed as increase in apoptotic cells at antiproliferative IC50 preincubated for 24 hrs followed by irradiated with green LED for 2 hrs then incubated in dark for 24 hrs in drug free medium by PI staining based flow cytometric analysis; type: functional, cell-based
Summary of the method: (§4)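 PI-stained cells analyzed by flow cytometry (575 nm); apoptotic fraction taken from the sub-G1 peak in log-mode histograms. Untreated controls; 3–5 independent experiments.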

[10] = system: MCF7; experiment: Induction of apoptosis in human MCF7 cells assessed as increase in necrotic cells at antiproliferative IC50 preincubated for 24 hrs followed by irradiated with green LED for 2 hrs then incubated in dark for 24 hrs in drug free medium by PI staining based flow cytometric analysis; type: functional, cell-based; summary of the method: as §4
[11] = system: HCT-116; experiment: Induction of cell cycle arrest in human HCT116 cells assessed as accumulation at G1 phase at antiproliferative IC50 preincubated for 24 hrs followed by irradiated with green LED for 2 hrs then incubated in dark for 24 hrs in drug free medium by PI staining based flow cytometric analysis; type: functional; summary of the method: as §3
[12] = system: SK-OV-3; experiment: Induction of cell cycle arrest in human SK-OV-3 cells assessed as cell cycle distribution at antiproliferative IC50 preincubated for 24 hrs followed by irradiated with green LED for 2 hrs then incubated in dark for 24 hrs in drug free medium by PI staining based flow cytometric analysis; type: functional; summary of the method: as §3
[13] = system: HCT-116; experiment: Induction of apoptosis in human HCT116 cells assessed as increase in apoptotic incubated for 24 hrs by PI staining based flow cytometric analysis; type: functional, cell-based
[14] = system: MCF7; experiment: Induction of apoptosis in human MCF7 cells assessed as increase in apoptotic incubated for 24 hrs by PI staining based flow cytometric analysis; type: functional, cell-based
[15] = Drug uptake in human MCF7 cells assessed as intracellular accumulation at 10 uM incubated for 24 hrs spectrophotometric analysis; type: ADME, cell-based; conditions: mcf7, 24 h; summary of the method: as §2
[16] = system: SK-OV-3; experiment: Induction of apoptosis in human SK-OV-3 cells assessed as increase in necrotic cells at antiproliferative IC50 preincubated for 24 hrs followed by irradiated with green LED for 2 hrs then incubated in dark for 24 hrs in drug free medium by PI staining based flow cytometric analysis; type: functional, cell-based; summary of the method: as §4
[17] = system: HCT-116; experiment: Induction of cell cycle arrest in human HCT116 cells assessed as cell cycle distribution at antiproliferative IC50 incubated for 24 hrs by PI staining based flow cytometric analysis; type: functional
[18] = system: MCF7; experiment: Induction of cell cycle arrest in human MCF7 cells assessed as cell cycle distribution at antiproliferative IC50 incubated for 24 hrs by PI staining based flow cytometric analysis; type: functional
[19] = Drug uptake in human HCT116 cells assessed as intracellular accumulation at 10 uM incubated for 24 hrs spectrophotometric analysis; type: ADME, cell-based; conditions: hct-116, 24 h; summary of the method: as §2
[20] = system: MCF7; experiment: Antiproliferative activity against human MCF7 cells assessed as reduction in cell viability preincubated for 24 hrs followed by irradiated with green LED for 2 hrs then incubated in dark for 24 hrs in drug free medium by MTT assay; type: functional, cell-based; conditions: MCF7, light or radiation study; summary of the method: as §1
[21] = system: SK-OV-3; experiment: (§5) Antimigratory activity against human SK-OV-3 cells assessed as open scratch wound at 0.75 nM preincubated for 24 hrs followed by irradiated with green LED for 2 hrs measured immediately in drug free medium by scratch wound healing based microscopic analysis (Rvb 38.27 +/- 3.02%); type: functional
[22] = system: SK-OV-3; experiment: as §5, with “then incubated in dark for 24 hrs” for “measured immediately”, “(reference value: 8.68” for “(Rvb 38.27”, “0.58%)” for “3.02%)”; type: functional
[23] = system: SK-OV-3; experiment: Antimigratory activity against human SK-OV-3 cells assessed as open scratch wound at 2.5 nM incubated for 24 hrs by scratch wound healing based microscopic analysis; type: functional, cell-based
[24] = system: MCF7; experiment: Induction of cell cycle arrest in human MCF7 cells assessed as accumulation at G1 phase at antiproliferative IC50 preincubated for 24 hrs followed by irradiated with green LED for 2 hrs then incubated in dark for 24 hrs in drug free medium by PI staining based flow cytometric analysis; type: functional; summary of the method: as §3
[25] = system: SK-OV-3; experiment: Antimigratory activity against human SK-OV-3 cells assessed as open scratch wound at 0.75 nM incubated for 24 hrs by scratch wound healing based microscopic analysis; type: functional, cell-based
[26] = system: HCT-116; experiment: Induction of cell cycle arrest in human HCT116 cells assessed as cell cycle distribution at antiproliferative IC50 preincubated for 24 hrs followed by irradiated with green LED for 2 hrs then incubated in dark for 24 hrs in drug free medium by PI staining based flow cytometric analysis; type: functional; summary of the method: as §3
[27] = system: SK-OV-3; experiment: Induction of apoptosis in human SK-OV-3 cells assessed as increase in apoptotic cells at antiproliferative IC50 preincubated for 24 hrs followed by irradiated with green LED for 2 hrs then incubated in dark for 24 hrs in drug free medium by PI staining based flow cytometric analysis; type: functional, cell-based; summary of the method: as §4
[28] = system: MCF7; experiment: Induction of ROS generation in human MCF7 cells at antiproliferative IC50 preincubated for 24 hrs followed by irradiated with green LED for 2 hrs then incubated in dark for 24 hrs in drug free medium by DCFH-DA dye based flow cytometry relative to control; type: functional, cell-based
[29] = system: SK-OV-3; experiment: Induction of cell cycle arrest in human SK-OV-3 cells assessed as cell cycle distribution at antiproliferative IC50 incubated for 24 hrs by PI staining based flow cytometric analysis; type: functional
[30] = system: SK-OV-3; experiment: as §5, with “2.5” for “0.75”, “then incubated in dark for 24 hrs” for “measured immediately”, “(reference value: 8.68” for “(Rvb 38.27”, “0.58%)” for “3.02%)”; type: functional
[31] = system: SK-OV-3; experiment: Antimigratory activity against human SK-OV-3 cells assessed as open scratch wound at 2.5 nM preincubated for 24 hrs followed by irradiated with green LED for 2 hrs measured immediately in drug free medium by scratch wound healing based microscopic analysis (Rvb 38.27 +/- 3.02%); type: functional

IC50 [1] [nM] | IC50 [2] [nM] | Drug uptake [3] | Drug uptake [15] | Drug uptake [19] | IC50 [20] [nM] | Compound | Activity [5] | Activity [6] | Activity [7] | Activity [8] | Activity [9] | Activity [10] | Activity [11] | Activity [12] | Activity [13] | Activity [14] | Activity [16] | Activity [17] | Activity [18] | Activity [23] | other results
2 | 3.56 | Active | Active | Active | 6.88 | CC1=C(I)C(C)=[N+]2C1=C(c1ccc(OCCCCBr)cc1)c1c(C)c(I)c(C)n1[B-]2(F)F | Active | inactive | inactive | inactive | Active | Active | inactive | inactive | inactive | inactive | Active | inactive | inactive | inactive | Activity [4]: inactive; Activity [21]: 35.19%; Activity [22]: 24.81%; Activity [24]: inactive; Activity [25]: inactive; Activity [26]: inactive; Activity [27]: Active; Activity [28]: inactive; Activity [29]: inactive
11.7 | 15.6 | Active | Active | Active | 23.1 | CC1=C(I)C(C)=[N+]2C1=C(c1ccc(OCCCCCCCCBr)cc1)c1c(C)c(I)c(C)n1[B-]2(F)F | Active | inactive | inactive | inactive | Active | Active | inactive | inactive | inactive | inactive | Active | inactive | inactive | inactive | Activity [30]: 13.53%; Activity [31]: 37.71%; Activity [24]: inactive; Activity [25]: inactive; Activity [26]: inactive; Activity [27]: Active; Activity [28]: inactive; Activity [29]: inactive
